Compounds with a hit are over-represented: about 1% of the library has one in this group of screens.
LYPLA1 counter – LYPLA1 (human) inhibition in PME1 counter-screen; 320,000 tested, 0.16% active; recombinant LYPLA1, FP-Rh probe fluorescence polarization; inhibition, % at 5.9 µM; O75608;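 active = inhibition above the mean of all tested compounds plus 3 SD, set per campaign, cut at about 14% in these data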;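 note: inhibitors block serine hydrolase probe labeling of LYPLA1 so polarization falls; 0% = enzyme with DMSO and 100% = wells lacking LYPLA1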
Target sequence (O75608 whole entry, looked up): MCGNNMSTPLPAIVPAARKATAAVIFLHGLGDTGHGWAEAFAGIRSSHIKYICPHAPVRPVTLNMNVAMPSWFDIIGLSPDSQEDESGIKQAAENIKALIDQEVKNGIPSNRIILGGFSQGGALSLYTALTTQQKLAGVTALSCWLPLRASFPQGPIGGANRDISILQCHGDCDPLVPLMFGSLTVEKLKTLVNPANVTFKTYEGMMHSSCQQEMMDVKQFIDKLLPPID
proCasp7 act – counter-screen for procaspase-3 activators: activators of human procaspase-7; activation, % at 8.5 µM; P55210; recombinant procaspase-7, Ac-DEVD-pNA absorbance 405 nm; D23A/D198A/D206A triple mutant, cannot self-cleave; scale: DMSO 0, 5 µM enzyme 100; 330,000 tested, 0.093% active;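 active = percent activation above the screen-wide mean plus 3 SD, cut at about 25% in these data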
Target sequence (P55210 whole entry D23A/D198A/D206A): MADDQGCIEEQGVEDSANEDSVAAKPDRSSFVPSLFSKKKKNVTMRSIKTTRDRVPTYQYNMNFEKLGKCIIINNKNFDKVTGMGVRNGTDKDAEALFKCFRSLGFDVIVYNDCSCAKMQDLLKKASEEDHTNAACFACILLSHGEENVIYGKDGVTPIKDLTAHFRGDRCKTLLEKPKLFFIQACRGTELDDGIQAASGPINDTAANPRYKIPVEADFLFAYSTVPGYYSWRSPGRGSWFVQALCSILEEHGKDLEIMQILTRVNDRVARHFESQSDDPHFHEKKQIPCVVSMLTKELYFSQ
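System: Uncleavable procaspase-7 mutant enzyme; Amount: 2 µM procaspase-7 mutant as dispensed; Schedule: 1 h compound preincubation, 2 h substrate cleavage, 25 °C; Measured by: 405 nm absorbance of p-nitroaniline; Evaluation: percent activation from buffer-corrected 0–120 min absorbance change; Control set: low DMSO alone, high DMSO plus 5 µM PC-7.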
Fam108B counter – Fam108B inhibition, counter-screen for RBBP9 inhibitors; 300,000 tested, 0.33% active; AID 1947; inhibition, % at 9.51 µM; recombinant Fam108B, FP-Rh probe fluorescence polarization;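 active = inhibition above the screen mean inhibition plus 3 SD, computed separately per campaign, cut at about 18% in these data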;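 note: inhibitors lower polarization as less probe binds the enzyme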
LYPLA2 counter – blocks human lysophospholipase 2, a PME1 counter-screen; O95372; recombinant LYPLA2, FP-Rh probe fluorescence polarization; inhibition, % at 5.9 µM; 320,000 tested, 0.38% active; AID 2177;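 active = inhibition above the screen-wide mean plus 3 SD, limit set per campaign, cut at about 26% in these data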;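 note: 0% = LYPLA2 with DMSO and 100% = wells lacking LYPLA2 enzyme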
proCasp3 act – activators of human procaspase-3. P42574. recombinant procaspase-3 D3A, Ac-DEVD-pNA absorbance 405 nm. activation, % at 8.5 µM. 330,000 tested, 0.11% active. AID 463141;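 active = activation above the mean of all tested compounds plus 3 SD, cut at about 21% in these data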;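 note: 0% = DMSO alone and 100% = DMSO wells spiked with extra 5 µM PC-3 D3A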
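Assay system: Procaspase-3 D3A mutant, all three cleavage aspartates alanine. Buffer or medium: Zinc-free HEPES saline buffer with Triton X-100. Times: 1 h compound preincubation, 2 h substrate hydrolysis at 25 °C. Measured by: 405 nm absorbance of p-nitroaniline, reads at 0 and 120 min. Read-out basis: percent activation relative to control range. Replicates: singlicate.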
PME-1 primary – blocks human protein phosphatase methylesterase 1 | Q9Y570 | recombinant PME-1, FP-Rh probe fluorescence polarization | inhibition, % at 5.9 µM | 320,000 tested, 0.53% active;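 active = inhibition above the campaign mean of all compounds plus 3 SD, cut at about 26% in these data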;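 note: competitive labeling of PME-1 active site by serine hydrolase directed probe; 0% = PME-1 with DMSO and 100% = wells lacking PME-1 enzyme; inhibitors block probe labeling so polarization falls and inhibition rises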
LYPLA2 confirm – LYPLA2 (human) inhibition, confirmation counter-screen. shares compounds with LYPLA2 counter. recombinant LYPLA2, FP-Rh probe fluorescence polarization. inhibition, % at 5.9 µM. 1,100 tested, 72% active. AID 2232;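 active = mean inhibition across replicates above the hit cutoff set in the primary screen, cut at about 26% in these data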;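 note: blocked labeling of the enzyme by serine hydrolase FP-Rh probe lowers polarization; 0% = enzyme with DMSO and 100% = wells lacking LYPLA2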
LYPLA2 ABPP – blocks human acyl-protein thioesterase 2 in gel ABPP; shares compounds with LYPLA2 counter; rhLYPLA2 in mouse brain proteome, gel ABPP FP-Rh; inhibition, % at 20 µM; 150 tested, 30% active;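 active = inhibition of LYPLA2 enzyme probe labeling above about 50%, limit read from the data; inactive = inhibition below that limit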;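 note: loss of FP-Rh probe labeling of the LYPLA2 gel band measured as band density; 0% = DMSO only control band and 100% = blank gel background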
* hit, by the source's call; nt = no result given.

SMILES	LYPLA1 counter	proCasp7 act	Fam108B counter	LYPLA2 counter	proCasp3 act	PME-1 primary	LYPLA2 confirm	others
CN(CC(=O)O/N=C(\N)c1ccccn1)S(=O)(=O)c1ccc(Br)cc1	3.0	-6.8	-2.9	40.3*	6.7	-4.3	21.5
CCN1C(=O)/C(=C\c2cccn2-c2ccc([N+](=O)[O-])cc2)N(CC)C1=S	-1.1	8.9	-1.5	-1.5	-0.6	1.8	nt
CC(=O)c1ccc(OCc2cc(C(=O)N3CCC(c4ccncc4)CC3)no2)cc1	2.7	4.5	-1.9	34.0*	1.9	-2.1	37.3*
Cc1ccc(C(=O)N2CC(=O)Nc3ccc(F)cc3C2c2ccc(F)cc2)cc1[N+](=O)[O-] (stereo not given)	-1.7	-1.9	-0.2	33.8*	1.0	-0.4	29.8*
CN(C(=O)COc1ccc([N+](=O)[O-])cc1)C1CCS(=O)(=O)C1 (stereo not given)	0.9	7.8	3.7	30.7*	2.0	-4.8	6.6
CC(=O)N1c2ccc(S(=O)(=O)N3CCC(C(=O)N4CCN(c5cccc(C(F)(F)F)c5)CC4)CC3)cc2CC1C (stereo not given)	-3.5	-1.8	-6.2	15.4	-4.1	-0.8	nt
CC(=O)OCC1=C(C(=O)O)N2C(=O)C(NC(=O)CCn3nc(C(F)(F)F)c(Br)c3C3CC3)C2SC1 (stereo not given)	-0.8	-17.6	0.6	-2.4	-6.8	2.6	nt
CC(=O)Nc1nc2cc3c(cc2s1)OCCO3	0.4	2.8	-1.5	0.2	4.3	-4.7	nt
CCN1C(=O)S/C(=C/c2ccc(Oc3ccc([N+](=O)[O-])cn3)c(OC)c2)C1=O	3.6	3.5	-4.7	32.0*	-3.5	-2.1	40.8*
CCCc1cc(=O)n2nc(N3CCC(C(=O)N4CCN(c5ccc(OC)cc5)CC4)CC3)sc2n1	-6.5	-9.7	1.1	51.0*	4.2	-8.2	48.7*
CCCCOC(=O)c1ccc(NC(=O)C(=O)NCc2ccncc2)cc1	3.4	4.6	-0.1	34.9*	8.7	0.5	31.3*
COc1ccc2c(c1)O[C@@H](c1cccc(C(F)(F)F)c1)[C@H](O)C2=O	2.7	-46.2	3.1	18.0	-21.8	-2.1	nt
CC1Oc2cc3oc4c(O)c5c(cc4c(=O)c3c(O)c2C1(C)C)C=CC(C)(C)O5 (stereo not given)	-9.0	4.3	-3.3	-9.1	4.4	-13.3	nt
CC1CCCCC1NC(=O)c1cccc(N2C(=O)C3C4C=CC(C4)C3C2=O)c1 (stereo not given)	-1.7	4.4	-0.6	6.7	5.0	-1.5	nt
Oc1ccccc1C(=S)N1CCN(C(=S)c2ccccc2O)CC1	-5.1	8.3	-3.1	-4.6	2.0	-2.8	nt
COc1ccc(CCNC(=O)COc2ccc(-c3ccc(C)cc3)cc2)cc1OC	-0.4	6.6	-0.3	45.4*	2.1	-0.9	40.5*
O=C(OCc1nnc(-c2ccccc2)o1)c1cc([N+](=O)[O-])ccc1Cl	-1.7	2.4	-0.9	8.4	7.9	1.4	nt
COc1ccc(/C=C2/SC(=O)N(CCC(=O)Nc3ccc(C)cc3)C2=O)cc1OC	-0.2	8.7	-0.8	-4.6	1.0	-1.2	nt
Cc1cc(C)c(C#N)c(SCc2[nH]nc3c2C(c2ccc(F)cc2)C(C#N)=C(N)O3)n1 (stereo not given)	-2.1	-12.8	-3.8	39.8*	-10.0	11.6	36.2*
O=C(CCNS(=O)(=O)c1ccc(Br)cc1)NCCCSc1ccccc1	2.0	4.5	nt	2.8	10.2	3.5	nt
O=C(CN1CCc2ccccc2C1)NC1CCCC1	0.6	6.6	2.4	3.7	-5.2	3.4	nt
COc1ccc(NC(=O)CSc2nnc(C)c3ccccc23)cc1	1.7	-8.5	1.1	31.7*	-4.9	4.4	0.8
Cc1cc(N2CCN(c3ccc(C(F)(F)F)cc3[N+](=O)[O-])CC2)c2ccccc2n1	2.5	6.0	2.7	29.3*	-3.1	3.9	25.8*

Screening results: PubChem BioAssay, The Scripps Research Institute Molecular Screening Center
